# MRP reversal: compounds reversing MRP-mediated drug resistance. H69AR cells + 2 uM doxorubicin, CellTiter-Glo, 72 h. differential viability (reversal), % at 10 µM. 85,000 compounds, 0.04% hits. AID 602;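 active = viability drop by adding the cancer drug above about 55%, with treated viability meeting a 40% cutoff, limit read from the data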;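 also: viability without doxorubicin minus viability with 2 µM doxorubicin for each compound; larger differential means the compound sensitizes cells more to doxorubicin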
# sdo1 growth: restores growth of sdo1-depleted yeast. S. cerevisiae sdo1-depleted JHY4D growth rescue, OD600 30 h; hits give high values; pdr5 snq2 efflux-pump mutant strain. AID 817. z-score at 10 µM. 140,000 compounds, 0.21% hits;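 active = z-score above 3 at both the 24 hr and the 30 hr optical density reads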;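 also: z-score against mean and SD of all compound wells on the same plate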
# Phagocyt inh: inhibitors of macrophage phagocytosis; J774A.1 macrophage IgG-bead phagocytosis, imaging; inhibition, % at 5 µM; 110,000 compounds, 0.07% hits; AID 1029;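 active = inhibition above the mean of the plate negative controls plus 5 SD, cut at about 13% in these data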;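 also: phagocytic index as fraction of beads internalized from green versus red external bead signal; plate controls were DMSO negative control for no effect and cytochalasin-D positive control for full effect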
# MRP-1 activ: activates MRP-1. 140,000 compounds, 0.61% hits. H69AR cells + doxorubicin, viability rescue, CellTiter-Glo. viability increase, % at 10 µM;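 active = viability gain under doxorubicin at or above a set limit, the compound median plus 3 SD, cut at about 4.7% in these data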;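 also: MRP-1 overexpressing cells given doxorubicin 25 µM after compound pretreatment; 18-22 h compound pretreatment then 72 h with doxorubicin before readout; 0% = doxorubicin-only wells and 100% = vehicle-treated cells without doxorubicin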
# Yeast growth inh: reduces growth of yeast BB579 in restrictive medium; S. cerevisiae BB579 growth, OD615, 48 h; AID 804; 140,000 compounds, 0.51% hits; inhibition, % at 10 µM;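 active = inhibition above a set limit, 3 SD over the mean compound inhibition, cut at about 44% in these data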
#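 System: Saccharomyces cerevisiae DeaD strain BB579, replicative lifespan model yeast. Buffer or medium: restrictive glucose-based CSMM-D medium. Doses: one dose, 10 µM compound with 0.25% DMSO. Timing: 4 h preincubation and 48 h exposure at 30 °C. Detection: turbidity as optical density at 615 nm. Benchmarks: amphotericin B 10 µg/mL, positive.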
# Yeast lifespan up: extends the lifespan of yeast. S. cerevisiae growth with nicotinamide, OD615; deaD strain in restrictive glucose medium. inhibition of the nicotinamide effect, % at 10 µM. 130,000 compounds, 0.68% hits;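 active = inhibition above a set limit, placed 3 SD over the median of all compounds, cut at about 26% in these data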;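 also: 0% = nicotinamide-treated wells and 100% = cells grown without nicotinamide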
#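 Measured by: optical density (absorbance) at 615 nm; System: modified budding yeast, DeaD strain; Medium: restrictive CSMM-D dextrose medium; Timing: 4 h preincubation then 48 h treatment at 30 °C.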
# The depositor's hits bear a star; nt = no result shown; [ ] = remark or other dose. This is a sample that favours compounds with a hit; in the whole collection about 2.1% have one here.
SMILES,MRP reversal,sdo1 growth,Phagocyt inh,MRP-1 activ,Yeast growth inh,Yeast lifespan up
COc1cc(NS(=O)(=O)c2ccc(N/C=C(\C#N)c3nc4cc(Cl)ccc4o3)cc2)nc(OC)n1,nt,-1.4,-1,4.9*,-79,3
Cc1nn(C)cc1CNC(=O)c1cccc(F)c1,nt,0.54,-5,0,-11,5
CCc1ccc(C2NC(=S)NC3=C2C(=O)N(c2ccccc2OC)C(c2ccc(CC)cc2)N3)cc1 (configuration not stated),nt,-1.8,-1,-3,53*,-18
CCCN1C(=O)c2cc(C(=O)NCCc3cccc(C)c3)ccc2C1O (configuration not stated),48,0.74,0,-2,-23,-8
Cc1nn2c(-c3ccncc3)nnc2c2ccccc12,nt,-2.1,-1,0,89*,-13
O=c1c2cccc3c2c(nn1CN1CCOCC1)-c1ccccc1-3,nt,-0.04,1,-2,93*,-19
CCOC(=O)Cc1csc(NC(=O)c2c(-c3c(F)cccc3Cl)noc2C)n1,-11,-0.88,-2,-4,31,-2
O=C(Nc1scc(-c2ccccc2)c1C(=O)O)c1ccco1,nt,1.7,0,-1,-2,42*
CCOC(=O)N1C(=O)C2(CCCCC2)N(c2ccccc2Cl)C1=S,nt,-0.29,2,-2,0,37*
CN(Cc1cc(=O)n2ccsc2n1)c1ccccc1,nt,0.14,-9,1,-10,-5
N#C/C(=C/c1cn(-c2ccccc2)nc1-c1cccc(OCc2ccc(F)cc2)c1)C(=O)NCCCn1ccnc1,nt,-1.2,-3,-5,63*,-6
Cn1ncc(C#N)c1/N=C/N1CCOCC1,-2,1.6,-1,1,-54,40*
COc1ccc2cc(-c3cc(C(=O)O)c4ccccc4n3)ccc2c1,nt,0.78,nt,6.5*,37,-13
CNC(=O)C1=NCCCc2cc(OC)c(OC)cc21,-9,0.72,-5,-2,-25,-7
Cc1cccc(NCc2ccccc2O)n1,8,0.77,1,-2,-21,-2
Cc1cccc(NC(=O)c2ccccc2NC(=O)C2CCCCC2)c1C,nt,-0.52[11.1 µM],nt,-3,-20,-9
COc1ccc(CCn2c(-c3ccccc3)nc3c(c(=O)c4ccccc4n3C)c2=O)cc1,nt,-1.2,-5,-4,-58,31*
CC(C)N(C(=O)N1CCC(c2nc(-c3ccncc3)no2)CC1)C(C)C,19,-0.44,0,-3,-8,-1
c1cnc(SCCOc2ccc3c(c2)CCC3)nc1,6,-0.2,-1,0,-30,-14
CC(Sc1nc(-c2ccccc2)cc(C(F)(F)F)n1)C(=O)N1CCC(C(N)=O)CC1 (configuration not stated),2,0.31,nt,-4,-20,-8
COc1ccc(S(=O)(=O)Nc2nc3ccccc3nc2NCc2ccc3c(c2)OCO3)cc1,nt,-0.49,-1,1,-26,3
Cc1ccc(C(=O)/C=C/c2cn(CN3CCN(C)CC3)c3ccccc23)cc1,-6,-2.6,0,-5,73*,-14
COC(=O)c1c(NC(=O)CSc2ncnc3c2cnn3-c2ccccc2Cl)sc2c1CCCC2,-6,0.98,nt,0,-12,nt
C/C(=N\NC(=O)c1cccc(S(=O)(=O)Nc2cccc(Cl)c2)c1)c1cccs1,nt,0.3,8,5.6*,-12,-2
Cc1ccc(-c2nc(N)sc2-c2ccccc2)cc1C,nt,-2.2,-4,0,79*,-6
CCCCCCn1c(CN2CCN(Cc3ccccc3)CC2)nc2c1c(=O)n(C)c(=O)n2C,37,-1.2,-1,-5,-37,27*
CCOC(=O)c1nn(-c2cccc(OC)c2)c2nc(Nc3ccccc3)cc(=O)n12,nt,-0.42,-4,-1,-31,5
CC(=O)c1c(O)cc(C)n(Nc2nc(C)cc(C)n2)c1=O,-27,0.07,4,2,-18,32*
COc1ccc(NC(=O)c2c(F)cccc2F)cc1S(=O)(=O)Nc1ccc(Br)cc1,nt,-1,-1,6.3*,4,0
COc1ccc(Cl)cc1NC(=O)CN(c1ccccc1)S(=O)(=O)N(C)C,-3,-1.7,0,-5,-17,8

# Assay outcomes as filed in PubChem BioAssay.
